According to ChEMBL document CHEMBL1123084, “Decomposition reactions of (hydroxyalkyl) nitrosoureas and related compounds: possible relationship to carcinogenicity” (J Med Chem, 1985):

Legend:
Format in all cases: ADME
[1] = Half life in 0.067 M (D20), pH = 6.0; details: 0.067 M (D2O)
In short: (§1)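 Compound at 0.02-0.03 M was decomposed in sealed vials at 37 °C. The pH 3.0 medium was perchloric acid; the other pH values used 0.067 M phosphate buffer (pH 5.5, 6.0, 6.5, 8.0). Loss of starting material was followed by HPLC, and half-life came from first-order ln concentration vs time plots.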

[2] = Half life in 0.067 M (D20), pH = 5.5; details: 0.067 M (D2O); in short: as §1
[3] = Half life in 0.067 M (D20), pH = 6.5; details: 0.067 M (D2O); in short: as §1
[4] = Half life in 0.10 M (D20), pH = 7.4; details: 0.10 M (D2O)
[5] = Half life in 0.067 M buffer, pH = 7.4
[6] = Half life in 0.10 M buffer, pH = 7.4
[7] = Half life in buffer
In short: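 Compound was dissolved in pH 7.4 phosphate buffer (0.067 or 0.1 M) in sealed vials at 37 °C. Loss of parent was monitored by HPLC, and the first-order half-life was derived from ln concentration vs time.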

[8] = Half life in 0.067 M (D2O), pH = 7.4
[9] = Half life in 0.067 M buffer, pH = 8; in short: as §1
[10] = Half life in 0.01 M HClO4, pH = 3.0; in short: as §1

Which results are given for `CC(O)CN(N=O)C(N)=O` (stereo unspecified)?
half-life [1]: 120 min; half-life [2]: 410 min; half-life [3]: 26 min; half-life [4]: 37.2 min; half-life ([5]; 0.067 M buffer): 14.5 min; T1/2 ([5]; buffer): 9.5 min; half-life [6]: 20 min; half-life [7]: 15 min; half-life [8]: 70 min; half-life [9]: 6.5 min; half-life [10]: 600 min
